From ChEMBL document CHEMBL4513216, “Probing the Open Global Health Chemical Diversity Library for Multistage-Active Starting Points for Next-Generation Antimalarials” (ACS Infect Dis, 2020) come the findings set out here.

The series in a line: Toxicity liver stage against HepG2, at 10uM. It is filed as cell-based. Also on record: test concentration 10 uM, cell line HepG2-A16-CD81EGFP. The following applies: human, HepG2-A16-CD81EGFP cells; read-out: INHIBITION
Summed up: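 Uninfected HepG2-A16-CD81EGFP cells, 3 × 10^3 per well, 1536-well, plated on prespotted compound at 10 μM final, parasite-free screening media added to match infected plates; puromycin 10 μM positive, DMSO 0.5% negative; run in parallel with 48 h PbLuc assay at 37 °C, 5% CO2; viability by CellTiter-Glo luminescence, normalized to controls.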
As for `C1CCC(OCCN2CCN(CCOC3CCCCC3)CC2)CC1`, the cytotoxicity at 10 µM was -0.434%.

Take `Cn1cnnc1S(=O)(=O)C1CCN(S(=O)(=O)c2ccc(Cl)s2)CC1`: the cytotoxicity at 10 µM is -4.72%.

Turning to `CC(C)N(C)Cc1nnc2n1CCCN(C(=O)C1CCCO1)C2` (stereo not given), the cytotoxicity at 10 µM worked out at 19%.

On to `CC(=O)NCc1noc2c1CN(Cc1cnn(C)c1)CC2`, for which the cytotoxicity at 10 µM was -1.71%.

Turning to `Cc1cc(C)cc(CN2C[C@@H]3OCCN(S(=O)(=O)N(C)C)[C@@H]3C2)c1`, the cytotoxicity at 10 µM is 8.28%.

Turning to `O=C(NC1CC1)N1CCc2ccc(=O)n(Cc3ccncc3)c2CC1`, the cytotoxicity at 10 µM was -0.972%.

`CCC(CC)C(=O)N1CCN(C)c2ncccc2C1`: the cytotoxicity at 10 µM was -3%.

Turning to `CC(C)CN1C[C@H]2CCN(C(=O)NC3CCCC3)CC[C@H]2S1(=O)=O`, the cytotoxicity at 10 µM came out at 7.31%.

On to `CC(C)Cc1nc(OCC(=O)O)c(C#N)c2c1CCC2`, for which the cytotoxicity at 10 µM was -5.93%.

As to `CN1CCN(C(=O)c2cc(NC(=O)c3ccccc3)n(C)n2)CC1`, the cytotoxicity at 10 µM came out at 4.07%.

As for `O=C(NCCCO)c1nnsc1-c1ccccc1`, the cytotoxicity at 10 µM amounted to 7.47%.

`c1cc(NC2CC3(CCN(Cc4cscn4)C3)C2)ncn1` (stereo not given): the cytotoxicity at 10 µM was -2.28%.

Regarding `Cc1csc2c(C3CCN(CCCOc4ccccc4)CC3)nc(C)n12`, the cytotoxicity at 10 µM was 1.63%.

With `CNC(=O)C1CN(C(C)C)CCN1c1ncccn1` (stereo not given), the cytotoxicity at 10 µM turned out to be 1.22%.

Turning to `Cc1ncc(CN2CCc3c(nc4cc(C5CC5)nn4c3O)C2)n1C`, the cytotoxicity at 10 µM is 6.62%.

In the case of `c1ncc(CN2CC(Cc3nccc4cc[nH]c34)C2)cn1`, the cytotoxicity at 10 µM is -1.06%.

Consider `CC(C)CNC(=O)C1(Cc2ccccc2-c2ccccc2)CCNC1` (stereo not given), for which the cytotoxicity at 10 µM is -17.8%.

On to `Cn1ccnc1C(=O)N1CCOC(Cc2ccc(Cl)cc2)C1` (stereo not given), for which the cytotoxicity at 10 µM turned out to be 9.23%.

Take `Cn1nc(C2CCN(C(=O)c3cccs3)CC2)c2cccnc21`: the cytotoxicity at 10 µM was -8.72%.

Consider `Cc1cc(-c2cnc(N3CCSCC3)nc2-c2ccc(C)s2)on1`, for which the cytotoxicity at 10 µM is -2.5%.

For the molecule `O=C(c1cnco1)N1C[C@@H]2CC[C@H](Oc3cccc(F)c3)[C@@H]2C1`, the cytotoxicity at 10 µM is -6.18%.

Take `N#Cc1ccccc1OCCN1CCCCC1C(=O)N1CCOCC1` (stereo not given): the cytotoxicity at 10 µM is -45.6%.

On to `CCCN1CCC(N(C)C(=O)c2cc(C)nc3cc(F)ccc23)CC1`, for which the cytotoxicity at 10 µM is 0.906%.

Turning to `Cc1ccc(CCCC(=O)N2CCC(=O)Nc3cccnc32)s1`, the cytotoxicity at 10 µM was -60.7%.

In the case of `Cc1ncsc1CCN(C)Cc1ccc(Br)o1`, the cytotoxicity at 10 µM is -43%.

As to `COCC(C)NC(=O)CN1CCC2(CC1)OCCO2` (stereo not given), the cytotoxicity at 10 µM worked out at 7.3%.

For the molecule `Cc1noc(C)c1CCC(=O)N1CCCCC1CNS(C)(=O)=O` (stereo not given), the cytotoxicity at 10 µM was determined as 8.71%.

With `CCOc1nnc(CN(C)C2CCCN(c3ccc(C)nn3)C2)s1` (stereo not given), the cytotoxicity at 10 µM came to 13.2%.

With `CC(C)OCCCNC(=O)c1cccnc1N1CCOCC1`, the cytotoxicity at 10 µM was found to be 10.5%.

As for `CCN(C(c1cccnc1)c1cc(C)cc(C)c1)S(C)(=O)=O` (stereo not given), the cytotoxicity at 10 µM worked out at 2.88%.

For the molecule `COc1ccc2cc(CN(C)C(C)c3nc(C4CC4)no3)ccc2c1` (stereo not given), the cytotoxicity at 10 µM amounted to 3.18%.

Turning to `CN(CC(=O)NCC(F)(F)F)Cc1nc2c(s1)CCCC2`, the cytotoxicity at 10 µM was found to be 19%.

`CN1CCC(NC(=O)Cc2csc(C(C)(C)C)n2)CC1`: the cytotoxicity at 10 µM is -2.37%.

Turning to `Cc1ccc(CNC(=O)c2c[nH]nc2NC(=O)C2CCC2)cc1`, the cytotoxicity at 10 µM came out at 2.05%.

As to `O=C(O)c1cccn1-c1ccc2c(c1)OCCO2`, the cytotoxicity at 10 µM is -7.48%.

With `CN(CC1CC1)S(=O)(=O)c1ccc(C(F)(F)F)cc1C#N`, the cytotoxicity at 10 µM was 2.95%.

As to `CN1CCN(c2ncc(CNCCCc3cccc(F)c3)cn2)CC1`, the cytotoxicity at 10 µM is -13.2%.

With `CCOc1ccc(Cl)cc1NC(=O)N1CCC(n2cncn2)CC1`, the cytotoxicity at 10 µM is 4.93%.

Consider `CC(C)c1nc(CNC2CCN(C(=O)OC(C)(C)C)CC2)cs1`, for which the cytotoxicity at 10 µM was -1.72%.

With `CC(=O)N1CCC(NC(=O)NCc2ncc(-c3ccccc3)o2)CC1`, the cytotoxicity at 10 µM is -44.7%.

Turning to `Nc1cc2c(nn1)CCN(C(=O)c1csc(-c3ccccc3)n1)C2`, the cytotoxicity at 10 µM was -12.4%.

In the case of `O=C(C(CNCc1ccsc1)c1ccccc1)N1CCOCC1` (stereo not given), the cytotoxicity at 10 µM is -7.32%.

In the case of `Cc1cc(C)nc(N2CCN(C(=O)c3cc(Cl)c[nH]3)CC2)n1`, the cytotoxicity at 10 µM is -4%.

As for `CCN(CC)c1ccc(NS(=O)(=O)c2cncc(F)c2)cn1`, the cytotoxicity at 10 µM was -8.37%.

On to `OCCNc1cc(-c2ccccc2)ncn1`, for which the cytotoxicity at 10 µM is -7.94%.

`OCCNc1cc(-c2ccncc2)ncn1`: the cytotoxicity at 10 µM was -7.88%.

Take `O=S(=O)(NCc1ccccc1)Nc1cccc(Cn2cncn2)c1`: the cytotoxicity at 10 µM is 5.91%.

Regarding `CCc1cc(NC(CCO)c2ccc(OC)cc2)n2nccc2n1` (stereo not given), the cytotoxicity at 10 µM is -30.4%.

As for `Cc1ncsc1-c1nc(Cc2cccs2)nn1C1CCN(C)CC1`, the cytotoxicity at 10 µM was -4.51%.

In the case of `CCOC(=O)N1CCN(c2nc(C)ncc2CC)CC1`, the cytotoxicity at 10 µM was -61.2%.

Consider `Cc1nnsc1C(=O)N1CCN(C(=O)C2CCC2)[C@@H]2CS(=O)(=O)C[C@@H]21`, for which the cytotoxicity at 10 µM is -2%.

`Cc1ccc(C)c2c(C)c(C(=O)NCCCn3ccnn3)[nH]c12`: the cytotoxicity at 10 µM was -0.84%.

Take `Cc1ccc(N2CCCC(c3[nH]ncc3Cc3ccccc3)C2)nn1` (stereo not given): the cytotoxicity at 10 µM came out at 10.4%.

`Cn1ccnc1CN1CCN(Cc2ccccc2)[C@@H]2CS(=O)(=O)C[C@@H]21`: the cytotoxicity at 10 µM was -3.41%.

On to `Cc1ccc([C@@H]2CN(C(=O)c3ccsc3)C[C@H]2NC(=O)C2CC2)cc1`, for which the cytotoxicity at 10 µM was determined as 2.93%.

On to `O=C(O)c1cc(C2=CCCCC2)cc(S(=O)(=O)NCc2ccccn2)c1`, for which the cytotoxicity at 10 µM is -46.6%.

As for `CCN(C)Cc1n[nH]c(=O)n1-c1ccc(C)c(C)c1`, the cytotoxicity at 10 µM turned out to be 6.27%.

As for `CCC(CO)N(Cc1ccccn1)Cc1ccc(-c2ccn[nH]2)s1` (stereo not given), the cytotoxicity at 10 µM worked out at 2.66%.

As to `CC(C)C(C)N(Cc1cnc2ccccc2n1)Cc1ccco1` (stereo not given), the cytotoxicity at 10 µM stood at 14.7%.

In the case of `CCc1cnc(C)nc1N1CCC(Cc2cccc(C(=O)O)c2)C1` (stereo not given), the cytotoxicity at 10 µM was 2.42%.

With `CCCc1nc(C)cc(N2CCNC(C(=O)NC3CC3)C2)n1` (stereo not given), the cytotoxicity at 10 µM was -56.5%.

Regarding `CCc1[nH]c2c(CNc3cncc(C(=O)N(C)C)n3)cc(F)cc2c1C`, the cytotoxicity at 10 µM was 3.86%.

For `COc1ccc(F)c(CN2CCCC3(CCN(S(C)(=O)=O)C3)C2)c1` (stereo not given), the cytotoxicity at 10 µM was -2.93%.

Consider `COc1cccc(N2CCC(N3C[C@@H](NC(C)=O)[C@H](C(C)C)C3)CC2)c1`, for which the cytotoxicity at 10 µM is -9.98%.

As for `N[C@H]1CN(Cc2cnc(N3CCCC3)nc2)C[C@@H]1C1CC1`, the cytotoxicity at 10 µM is -45.5%.

`Cc1ccc(C(=O)Nc2ccc(OC3CCN(C)CC3)cc2)c(C)c1`: the cytotoxicity at 10 µM worked out at 7.48%.

As to `COc1nccnc1N1CCN(Cc2ccc3c(c2)OCO3)C(=O)C1`, the cytotoxicity at 10 µM was -1.65%.

In the case of `O=C(O)C(c1ccc2c(c1)OCCO2)N1CCCC1` (stereo not given), the cytotoxicity at 10 µM is -5.38%.

Take `CC(C)N(C)C(=O)CN1CCCC(c2ccc(C(=O)O)cc2)C1` (stereo not given): the cytotoxicity at 10 µM was -7.74%.

With `O=C1CC2(CCN(CC3CCOC3)CC2)CN1Cc1cc(F)cc(F)c1` (stereo not given), the cytotoxicity at 10 µM was -18.9%.

Consider `CN(c1ccc(C(=O)NCCCN2CCOCC2)c(Cl)c1)S(C)(=O)=O`, for which the cytotoxicity at 10 µM is -11.2%.

Take `O=C(O)c1cc(-c2cccs2)nc2c(Cl)cnn12`: the cytotoxicity at 10 µM is -8.33%.

`Cc1nc(CN(C)C2CCCN(c3cccnn3)C2)nc2ccccc12` (stereo not given): the cytotoxicity at 10 µM is -0.164%.

With `Cn1ncc2c(=O)[nH]c(CN(Cc3ccco3)C3CC3)nc21`, the cytotoxicity at 10 µM is -9.8%.

Regarding `Cc1ccc(NC2CCN(C(=O)c3ccc(F)c(C)c3)CC2)nn1`, the cytotoxicity at 10 µM turned out to be 2.37%.

Regarding `Cc1nccn1C1CCCN(C(=O)c2ccc3c(c2)OCCCO3)C1` (stereo not given), the cytotoxicity at 10 µM was -12.9%.

Turning to `CCn1c(CN2CCN(CCOC)CC2)nc2c(F)cccc21`, the cytotoxicity at 10 µM is -9.86%.

`Cc1nc(C)n(CC2CCCN2Cc2nc(-c3ccsc3)no2)n1` (stereo not given): the cytotoxicity at 10 µM is -9.8%.

Turning to `CC(C(=O)NCc1ccc(-n2cncn2)nc1)S(C)(=O)=O` (stereo not given), the cytotoxicity at 10 µM turned out to be 7.41%.

On to `Cc1ccc(CN(C)Cc2nc3c(cnn3C)c(=O)[nH]2)c(C)c1`, for which the cytotoxicity at 10 µM amounted to 0.403%.

As for `N#CCCN(C(=O)CN1CCCC1c1ccsc1)c1ccccc1F` (stereo not given), the cytotoxicity at 10 µM is -5.8%.

As to `CSc1ncccc1C(=O)NCc1ccc(CS(=O)(=O)NC(C)C)cc1`, the cytotoxicity at 10 µM amounted to 4.4%.

Consider `Cc1cc(C)n(C2CCCN(C(=O)CCCNc3ncccn3)C2)n1` (stereo not given), for which the cytotoxicity at 10 µM is 5.15%.

As to `Cc1ccc(NC2CCN(C(=O)Cc3cccc(F)c3)CC2)nn1`, the cytotoxicity at 10 µM is -5.23%.

For `Cc1ncc(CN2Cc3ccccc3OC3(CCC(CO)CC3)C2)cn1` (stereo not given), the cytotoxicity at 10 µM was 0.179%.

For `COc1cccc(CN2CCC3(CCN(c4ncc(F)cn4)CC3)C2)c1`, the cytotoxicity at 10 µM is -0.664%.

Regarding `COCCN1CCC2(COCCN(Cc3ccc4c(c3)OCO4)C2)C1` (stereo not given), the cytotoxicity at 10 µM is -0.234%.

With `CCN(CC)c1ccc2ccc(C(=O)N(CCOC)CCOC)cn12`, the cytotoxicity at 10 µM came to 1.15%.

With `O=C(NCC1CC1)[C@@H]1CCO[C@@H]2CCN(CCc3ccccc3)C[C@H]21`, the cytotoxicity at 10 µM worked out at 1.14%.

`COc1cccc(CN2CCC3(COCc4cnc(N(C)C)nc43)C2)c1` (stereo not given): the cytotoxicity at 10 µM is 11.2%.

Turning to `Cc1ccc(NC2COC3(CCN(CC(C)C)CC3)C2)nn1` (stereo not given), the cytotoxicity at 10 µM was -1%.

Take `Cc1ccc(CN2C[C@@H]3CCCO[C@@H]3[C@H](NS(C)(=O)=O)C2)o1`: the cytotoxicity at 10 µM is 5.16%.

On to `Cc1noc(C)c1CN1CCc2c(CNc3nccs3)n[nH]c2C1`, for which the cytotoxicity at 10 µM was 5.28%.

Consider `CN(C)CC(=O)N1CCC2(CC1)CN(c1ccsc1)C(=O)CO2`, for which the cytotoxicity at 10 µM was 10.1%.

Regarding `O=C(NCCN1CCOCC1)c1ccn(-c2ccc3ccccn23)n1`, the cytotoxicity at 10 µM is -0.735%.
